Test results reported in ChEMBL document CHEMBL1671832, “Discovery of novel cyanamide-based inhibitors of cathepsin C” (ACS Med Chem Lett, 2011).

Assays:
[1] = molecular target: Cathepsin S (Homo sapiens, UniProt P25774); assay: Inhibition of human recombinant cathepsin S after 1 hr
[2] = molecular target: Cathepsin B (Homo sapiens, UniProt P07858); assay: Inhibition of human recombinant cathepsin B after 1 hr
[3] = molecular target: T1, Cathepsin K (Homo sapiens, UniProt P43235); assay: Inhibition of human recombinant cathepsin K after 1 hr
T1 sequence (P43235 whole entry): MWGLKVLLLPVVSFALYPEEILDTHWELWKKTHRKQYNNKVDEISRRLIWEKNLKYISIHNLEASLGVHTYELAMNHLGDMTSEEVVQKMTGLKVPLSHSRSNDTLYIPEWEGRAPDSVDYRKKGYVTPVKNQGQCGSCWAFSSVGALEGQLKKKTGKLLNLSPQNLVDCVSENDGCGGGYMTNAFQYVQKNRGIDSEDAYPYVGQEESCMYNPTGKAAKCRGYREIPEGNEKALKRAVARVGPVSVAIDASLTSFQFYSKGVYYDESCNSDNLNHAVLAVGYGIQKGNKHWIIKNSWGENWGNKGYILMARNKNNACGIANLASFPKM

[4] = molecular target: Dipeptidyl peptidase 1 (Homo sapiens, UniProt P53634); assay: Inhibition of human recombinant cathepsin C after 1 hr
Sequence of Dipeptidyl peptidase 1 (P53634 25-134 limits assumed): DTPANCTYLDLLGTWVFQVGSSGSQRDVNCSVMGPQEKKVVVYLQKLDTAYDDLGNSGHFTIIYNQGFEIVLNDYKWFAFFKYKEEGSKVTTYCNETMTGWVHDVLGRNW
Sequence of Dipeptidyl peptidase 1 (P53634 231-394 limits assumed): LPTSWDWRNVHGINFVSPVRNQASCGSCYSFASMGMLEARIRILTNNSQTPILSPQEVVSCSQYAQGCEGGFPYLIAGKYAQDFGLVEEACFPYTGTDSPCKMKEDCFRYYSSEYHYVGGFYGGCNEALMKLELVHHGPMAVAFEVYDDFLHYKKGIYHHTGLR
Sequence of Dipeptidyl peptidase 1 (P53634 395-463 limits assumed): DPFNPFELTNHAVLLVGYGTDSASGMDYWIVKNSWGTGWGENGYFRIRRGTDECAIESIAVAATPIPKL

[5] = molecular target: Procathepsin L (Homo sapiens, UniProt P07711); assay: Inhibition of human recombinant cathepsin L after 1 hr
Sequence of Procathepsin L (P07711 whole entry): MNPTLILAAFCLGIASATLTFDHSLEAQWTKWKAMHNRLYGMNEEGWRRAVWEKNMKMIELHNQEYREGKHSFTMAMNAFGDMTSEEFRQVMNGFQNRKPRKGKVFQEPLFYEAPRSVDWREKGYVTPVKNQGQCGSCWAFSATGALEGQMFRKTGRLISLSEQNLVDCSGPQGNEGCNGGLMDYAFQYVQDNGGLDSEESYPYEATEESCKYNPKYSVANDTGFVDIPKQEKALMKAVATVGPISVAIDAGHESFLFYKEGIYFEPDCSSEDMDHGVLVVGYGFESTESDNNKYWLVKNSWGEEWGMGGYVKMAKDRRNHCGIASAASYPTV

[6] = Metabolic stability in rat plasma assessed as compound remaining after 30 mins by HPLC analysis; type: ADME, cell-free; conditions: read-out: Stability
In short: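 Compound was incubated in rat plasma for 30 min, then % compound remaining was determined. Values are the mean of two or more independent assays.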

[7] = test system: Plasma; assay: Metabolic stability in rat plasma in presence of free cysteine; type: ADME, cell-free
[8] = test system: Plasma; assay: Metabolic stability in rat plasma in presence of rat serum albumin; type: ADME, cell-free
[9] = test system: Plasma; assay: Metabolic stability in rat plasma in presence of glutathione; type: ADME, cell-free
[10] = test system: Plasma; assay: Metabolic stability in rat plasma in presence of broad spectrum esterase inhibitor; type: ADME, cell-free
[11] = Half life in dog at 5 mg/kg, iv and 10 mg/kg, po; type: ADME, organism-based, Canis lupus familiaris; conditions: in vivo
[12] = Half life in rat at 1 mg/kg, iv and 2 mg/kg, po; type: ADME, organism-based; conditions: in vivo
[13] = test system: Mus musculus; assay: In vivo inhibition of cathepsin C in C57BL/6J mouse lung homogenates assessed as cleavage of H-Gly-Arg)2 R110 at 30 mg/kg, po after 1.5 hrs; type: functional; set-up: scale not given: the % may be the effect or the level left
In short: (§1)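 Oral dose of 30 mg/kg to C57BL/6J mice, n = 5 per group. Crude lung homogenate was taken at 0.5, 1.5 and 3 h. Cathepsin C activity was measured by cleavage of (H-Gly-Arg)2 R110 at 10 μM and expressed as % inhibition.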

[14] = test system: Rattus norvegicus; assay: AUC in rat at 2 mg/kg, po; type: ADME, organism-based, Plasma; set-up: dose 2 mg/kg, route oral; conditions: in vivo
[15] = test system: Mus musculus; assay: In vivo inhibition of cathepsin C in C57BL/6J mouse lung homogenates assessed as cleavage of H-Gly-Arg)2 R110 at 30 mg/kg, po after 0.5 hrs; type: functional; set-up: scale not given: the % may be the effect or the level left; in short: as §1
[16] = Plasma clearance in dog at 5 mg/kg, iv and 10 mg/kg, po; type: ADME, organism-based, Canis lupus familiaris
[17] = test system: Mus musculus; assay: In vivo inhibition of cathepsin C in C57BL/6J mouse lung homogenates assessed as cleavage of H-Gly-Arg)2 R110 at 30 mg/kg administered intranasally after 1.5 hrs; type: functional; set-up: scale not given: the % may be the effect or the level left
[18] = Volume of distribution at steady state in dog at 5 mg/kg, iv and 10 mg/kg, po; type: ADME, organism-based, Canis lupus familiaris; conditions: in vivo, read-out: Vdss
[19] = test system: Mus musculus; assay: In vivo inhibition of cathepsin C in C57BL/6J mouse lung homogenates assessed as cleavage of H-Gly-Arg)2 R110 at 30 mg/kg administered intranasally after 3 hrs; type: functional; set-up: scale not given: the % may be the effect or the level left
[20] = Half life in mouse at 5 mg/kg, iv and 20 mg/kg, po; type: ADME, organism-based; conditions: in vivo
[21] = test system: Mus musculus; assay: In vivo inhibition of cathepsin C in C57BL/6J mouse lung homogenates assessed as cleavage of H-Gly-Arg)2 R110 at 30 mg/kg administered intranasally after 0.5 hrs; type: functional; set-up: scale not given: the % may be the effect or the level left
[22] = test system: Rattus norvegicus; assay: Bioavailability in rat at 1 mg/kg, iv and 2 mg/kg, po; type: ADME, organism-based; conditions: in vivo
[23] = test system: Mus musculus; assay: In vivo inhibition of cathepsin C in C57BL/6J mouse lung homogenates assessed as cleavage of H-Gly-Arg)2 R110 at 30 mg/kg, po after 3 hrs; type: functional; set-up: scale not given: the % may be the effect or the level left; in short: as §1
[24] = Volume of distribution at steady state in mouse at 5 mg/kg, iv and 20 mg/kg, po; type: ADME, organism-based; conditions: in vivo, read-out: Vdss
[25] = Volume of distribution at steady state in rat at 1 mg/kg, iv and 2 mg/kg, po; type: ADME, organism-based; conditions: in vivo, read-out: Vdss
[26] = Plasma clearance in mouse at 5 mg/kg, iv and 20 mg/kg, po; type: ADME, organism-based
[27] = test system: Mus musculus; assay: In vivo inhibition of cathepsin C in C57BL/6J mouse plasma assessed as cleavage of H-Gly-Arg)2 R110 at 30 mg/kg, po after 30 mins; type: functional; set-up: scale not given: the % may be the effect or the level left
In short: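 Female/male not stated; mice dosed orally at 30 mg/kg (n = 5). Plasma cathepsin C activity was read as cleavage of (H-Gly-Arg)2 R110 substrate at 10 μM, sampled 30 min post-dose as part of a time course.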

[28] = AUC in dog at 10 mg/kg, po; type: ADME, organism-based, Canis lupus familiaris; set-up: dose 10 mg/kg, route oral; conditions: plasma
[29] = Bioavailability in dog at 5 mg/kg, iv and 10 mg/kg, po; type: ADME, organism-based, Canis lupus familiaris; conditions: in vivo
[30] = Bioavailability in mouse at 5 mg/kg, iv and 20 mg/kg, po; type: ADME, organism-based; conditions: in vivo

Sequence of Cathepsin S (P25774 whole entry): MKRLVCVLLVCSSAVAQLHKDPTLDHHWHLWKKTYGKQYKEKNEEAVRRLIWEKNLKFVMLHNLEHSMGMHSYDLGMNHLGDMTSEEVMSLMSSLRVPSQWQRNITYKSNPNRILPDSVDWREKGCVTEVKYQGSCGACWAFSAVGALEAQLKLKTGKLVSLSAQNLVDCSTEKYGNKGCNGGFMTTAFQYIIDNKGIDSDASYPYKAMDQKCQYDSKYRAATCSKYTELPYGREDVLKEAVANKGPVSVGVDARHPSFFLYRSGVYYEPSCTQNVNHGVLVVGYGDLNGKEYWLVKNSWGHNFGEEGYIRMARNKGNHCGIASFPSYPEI

Structure (SMILES)	IC50 [1] [nM]	IC50 [2] [nM]	IC50 [3] [nM]	IC50 [4] [nM]	IC50 [5] [nM]	remaining at 0.5 h [6] [%]	other results
N#CN1CCC(CCc2ccccc2)C1 (centres undefined)	1580	5010	1260	2000	631	13	
COc1ccc(OC)c(S(=O)(=O)N[C@@H]2CCN(C#N)C2)c1	2000	12600	79.4	10	1260	23	
O=CN1CC[C@@H](NS(=O)(=O)c2cccc(Br)c2)C1	> 25100	> 25100	5010	> 25100	12600	95	
N#CN1CC[C@@H](NC(=O)Nc2ccccc2)C1	3980	1260		1000	1260		
COc1ccc(OC)c(S(=O)(=O)N[C@@H]2C[C@H](C)N(C#N)C2)c1	15800	> 25100	631	126	3160		
N#CN1CC[C@@H](NS(=O)(=O)c2cccc(Br)c2)C1	316	6310	7.94	7.94	39.8	18	Stability [7]: Stable; Stability [8]: Stable; Stability [9]: Stable; Stability [10]: Stable
N#CN1CC[C@@H](NC(=O)c2ccc(F)cc2)C1	12600	3980	63.1	2510			
N#CN1CCCC(CCc2ccccc2)C1 (centres undefined)	7940		10000	> 25100			
N#CN1CC[C@@H](NS(=O)(=O)c2cc(Br)ccc2Br)C1	126	1580	2	< 0.398	25.1	18	
CC(C)(C)OC(=O)N1CC[C@@H](NS(=O)(=O)c2cccc(Br)c2)C1	> 25100	> 25100	> 25100	> 25100	> 25100	≥ 100	
C[C@H]1C[C@@H](NS(=O)(=O)c2cccc(Br)c2)CN1C#N	3980	> 25100	251	158	3160		
N#CN1CCCC1 [CYANO-PYRROLIDINE]	25100	> 25100	3980	> 25100	1580		
C[C@@H]1C[C@@H](NS(=O)(=O)c2cccc(Br)c2)CN1C#N	15800	> 25100	1000	15800	2510	45	
C[C@H]1C[C@@H](NS(=O)(=O)c2cc(Br)ccc2Br)CN1C#N	1000	> 25100	39.8	3.16	501	88	half-life [11]: 42 min; half-life [12]: 12 min; Activity [13]: 16%; AUC [14]: 7 ng·h/mL; Activity [15]: 32%; clearance [16]: 29 mL/min/kg; Activity [17]: 66%; Vd [18]: 1.3 L/kg; Activity [19]: 85%; half-life [20]: 12 min; Activity [21]: 53%; F [22]: 8%; Activity [23]: 28%; Vd [24]: 0.4 L/kg; Vd [25]: 3.1 L/kg; clearance [26]: 16 mL/min/kg; Activity [27]: 35%; AUC [28]: 1180 ng·h/mL; bioavailability [29]: 20%; bioavailability [30]: 1%
COc1ccc(OC)c(S(=O)(=O)N[C@@H]2C[C@@H](C)N(C#N)C2)c1	> 25100	> 25100	> 25100	> 25100	> 25100	88	
N#CN1CC[C@H](NS(=O)(=O)c2ccccc2)C1	501	3980	31.6	316		48	
N#CN1CC[C@@H](NS(=O)(=O)c2ccccc2)C1	1580	10000	200	316		30	
